Results from different studies.
Compare with care: the assays were run in different laboratories.
Target: Serine/threonine-protein kinase PAK 1 (PAK1, Homo sapiens, UniProt Q13153)

SMILES	assay	setting	measurement	value
C=CC(=O)N1CCC([C@@H]2CCNc3c(C(N)=O)c(-c4ccc(Oc5ccccc5)cc4)nn32)CC1	enzyme activity, inhibitor	1 µM	inhibition	9%
CCCCC(=O)Nc1ccc(-c2ccc3ncn(CCC)c(=O)c3c2)cn1	binding, competition with immobilised ligand	0.5 µM	remaining binding	97%
C[C@H]1CC[C@H](n2c3cnccc3c3cnc(Nc4ccc5c(n4)CCN(C(=O)CO)C5)nc32)CC1	cell-free assay	1 µM	remaining signal	100%
CC#CC(=O)N1CCC[C@H]1c1nc(-c2ccc(C(=O)Nc3ccccn3)cc2)c2c(N)nccn12	enzyme activity, inhibitor	1 µM	inhibition	1%
N#Cc1ccc(NC(=O)Nc2ccccc2)cc1	cell-free assay, competition with immobilised ligand	25 µM	remaining binding	92%
COc1ccc2oc(-c3ccc4nc(N)oc4c3)c/c(=N\c3ccccc3NC(=O)CCN)c2c1	binding	1 µM	remaining binding	104%
C1=C/COCc2cc(ccc2OCCN2CCCC2)Nc2nccc(n2)-c2cccc(c2)COC/1	binding	0.1 µM	remaining binding	100%
COc1ccc2[nH]c3c4[nH]c5ccc(OC)cc5c4c4c(c3c2c1)C(=O)NC4=O	binding	1 µM	remaining binding	70%
